High-throughput results deposited in PubChem by Sanford-Burnham Center for Chemical Genomics.
SENP8 block-1: SENP8 protease inhibition. Q96LD8. purified SENP8, Z-RLRGG-aminoluciferin cleavage, luminescence. inhibition, % at 10 µM. 330,000 tested, 1.2% active; in the data active = inhibition above about 50%
SENP6 block: SENP6 protease inhibition; Q9GZR1; Recombinant SENP6 catalytic domain, aminoluciferin luminescence; inhibition, % at 10 µM; 330,000 tested, 1.8% active; AID 2599;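 active = inhibition above about 50% at the single tested dose, limit read from the data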;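 also: plate controls were DMSO wells with enzyme for no effect and DMSO wells lacking enzyme for full effect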
Target sequence (Q9GZR1 628-1112 limits assumed): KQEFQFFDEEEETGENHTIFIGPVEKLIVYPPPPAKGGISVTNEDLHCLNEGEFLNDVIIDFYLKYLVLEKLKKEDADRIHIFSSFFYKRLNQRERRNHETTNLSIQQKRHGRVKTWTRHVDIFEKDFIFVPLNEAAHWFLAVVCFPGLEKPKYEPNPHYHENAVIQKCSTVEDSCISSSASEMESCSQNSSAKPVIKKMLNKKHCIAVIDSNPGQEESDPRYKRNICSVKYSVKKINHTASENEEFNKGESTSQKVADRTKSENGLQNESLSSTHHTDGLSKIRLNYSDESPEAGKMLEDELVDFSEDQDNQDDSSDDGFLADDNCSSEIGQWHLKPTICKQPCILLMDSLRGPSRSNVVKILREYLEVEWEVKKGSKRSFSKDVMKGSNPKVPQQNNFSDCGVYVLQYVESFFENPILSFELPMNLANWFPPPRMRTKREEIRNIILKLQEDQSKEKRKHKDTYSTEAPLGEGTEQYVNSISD
Apaf-1 inh: inhibitors of human Apaf-1 apoptosome; O14727; 330,000 tested, 0.71% active; reconstituted apoptosome caspase-3 activity, DEVD-Rh110 fluorescence; inhibition, % at 20 µM; active = inhibition of at least 40% at 20 µM;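 also: plate controls were DMSO wells for no effect and DEVD-CHO caspase inhibitor wells for full effect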
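Material: reconstituted apoptosome with Apaf-1, cytochrome c, caspase-9, procaspase-3, dATP; medium: pH 7.5 Hepes buffer with CHAPS, BSA, DTT; also added: cytochrome c and DEVD-Rh110 substrate; timing: 30 min plus 50 min, RT; signal: Rh110 fluorescence intensity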
SENP7 inh: SENP7 protease inhibition; Q9BQF6; recombinant SENP7, Z-RLRGG-aminoluciferin luminescence, 40 min; inhibition, % at 5 µM; 330,000 tested, 1.5% active;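 active = inhibition above about 50% at the single test dose, limit read from the data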;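 also: plate controls were DMSO with enzyme for no effect and no enzyme buffer wells for full effect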
SENP8 block-2: inhibitors of human SENP8 protease | Q96LD8 | recombinant SENP8, Nedd8 substrate fluorescence | inhibition, % at 20 µM | 360,000 tested, 0.64% active | AID 602440; in the data active = inhibition mostly above about 40%, no sharp cut-off; inactive = mostly below about 27%
SENP1 inh: SENP1 (human) catalytic domain inhibition; Q9P0U3; recombinant SENP1 catalytic domain, CyPet-SUMO1-YPet FRET cleavage; inhibition, % at 10 µM; 360,000 tested, 0.21% active;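 active = inhibition at least 30% at 10 µM, raw YFP signal under a set limit, fluorescence ratio 0.5 to 1.5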;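 also: 0% = enzyme with DMSO and 100% = no enzyme wells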
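Test system: hSENP1 catalytic domain, recombinant; Amount: 20 pM final SENP1 enzyme; Medium: Tris pH 8 buffer plus EDTA, NaCl, BME, BSA, NP40, catalase; Schedule: 50 min enzyme reaction, room temperature, light-protected; Technique: FRET fluorescence in CFP and YFP emission channels; Controls: no-enzyme wells low, DMSO-plus-enzyme wells high control.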
SENP8 conf: human SENP8 inhibition, confirmed; shares compounds with SENP7 inh; Recombinant SENP8, Z-RLRGG-aminoluciferin luminescence, 60 min; inhibition, % at 12.5 µM; 6,200 tested, 40% active;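 active = mean inhibition across replicates above about 50%, limit read from the data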
SENP6 conf: confirmation of human SENP6 protease inhibitors | shares compounds with SENP7 inh | inhibition, % at 12.5 µM | recombinant SENP6, Z-RLRGG-aminoluciferin luminescence | AID 488915 | 6,200 tested, 58% active
SENP7 conf: confirmation of human SENP7 protease inhibitors. 6,200 tested, 69% active. AID 488917. recombinant SENP7, Z-RLRGG-aminoluciferin luminescence, 40 min. shares compounds with SENP7 inh. inhibition, % at 12.5 µM
Casp3 select: selectivity test for SENP inhibitors: human caspase-3 inhibition | shares compounds with SENP7 inh | purified caspase-3, Z-DEVD-aminoluciferin luminescence, 60 min | inhibition, % at 12.5 µM | 6,200 tested, 60% active | AID 488918;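 active = mean inhibition above about 50%, limit read from the data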;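 also: plate controls were enzyme with DMSO for no effect and wells without caspase-3 for full effect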
Target sequence (P42574 28-227 limits assumed): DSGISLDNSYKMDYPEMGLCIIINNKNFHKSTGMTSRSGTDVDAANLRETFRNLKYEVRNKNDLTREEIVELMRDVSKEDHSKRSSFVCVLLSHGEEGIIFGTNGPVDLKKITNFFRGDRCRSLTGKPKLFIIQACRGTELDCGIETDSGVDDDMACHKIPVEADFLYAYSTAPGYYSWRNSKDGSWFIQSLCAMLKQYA
SENP luc ctr: luminescence interference (SENP counter-screen); 6,200 tested, 39% active; Pre-incubated SENP8/Z-RLRGG-aminoluciferin, luciferase luminescence interference; inhibition, % at 12.5 µM; AID 488919; shares compounds with SENP7 inh;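 active = mean inhibition above about 50% when retested at one dose, limit read from the data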;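 also: plate controls were DMSO wells with completed reaction for no effect and substrate without enzyme for full effect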
Apaf-1 inh conf: confirmation of Apaf-1 inhibitors. reconstituted apoptosome, caspase-3 DEVD-Rh110 fluorescence. shares compounds with Apaf-1 inh. inhibition, % at 20 µM. 1,800 tested, 25% active;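 active = mean inhibition of at least 40% at 20 µM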;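 also: plate controls were DMSO wells for no effect and DEVD-CHO caspase inhibitor control wells for full effect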
Rh110 interf inh: counter-screen for Apaf-1 inhibitors: fluorescence interference. shares compounds with Apaf-1 inh. Rh110 fluorescence interference, quenched caspase reaction. activation (fluorescence interference), % at 20 µM. 1,800 tested, under 10 active. AID 504615;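 active = signal rise of 40% or more at 20 µM, treated as a fluorescence artifact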
Fluor interf inh: shows fluorescence interference in the Apaf-1 inhibitor assay format | shares compounds with Apaf-1 inh | fluorescence interference counterscreen, Apaf-1 assay format | IC50, µM | 460 tested, under 10 active; call rule not given here
Numbers without * were called inactive. The list is not random: actives were taken first. Their share in the collection is about 2.9%.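 The calls were made as follows, unless noted: active = mean inhibition above about 50% in the one-dose retest (limit read from the data); inactive = the rest.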

Screening NS(=O)(=O)c1ccc(N=Nc2ccc(O)c3ncccc23)cc1 returned SENP8 block-1 18, SENP6 block 11, Apaf-1 inh 11, SENP7 inh 6, SENP8 block-2 35 and SENP1 inh 6.
COc1ccc(C(C[N+](=O)[O-])c2c(C)[nH]n(-c3ccccc3)c2=O)cc1 (stereo unspecified) was read as SENP8 block-1 48, SENP6 block 65*, Apaf-1 inh 96*, SENP7 inh 61*, SENP8 block-2 84*, SENP1 inh 3, SENP8 conf 18, SENP6 conf 60*, SENP7 conf 36, Casp3 select 0, SENP luc ctr 0, Apaf-1 inh conf 65*, Rh110 interf inh 9 and Fluor interf inh >100.
Screening O=C(Nc1ccc(Cl)cc1)C1CCC(=O)N1Cc1ccccc1Cl (stereo unspecified) returned SENP8 block-1 -4, SENP6 block -22, Apaf-1 inh -7, SENP7 inh -2, SENP8 block-2 12 and SENP1 inh 2.
`Clc1ccc(-c2cn3nc4c(nc3n2)CCCC4)cc1` gave SENP8 block-1 39, SENP6 block 55*, Apaf-1 inh 65*, SENP7 inh 14, SENP8 block-2 -416, SENP1 inh -16, SENP8 conf 48, SENP6 conf 62*, SENP7 conf 62*, Casp3 select 60*, SENP luc ctr 11, Apaf-1 inh conf 53*, Rh110 interf inh 7 and Fluor interf inh >100.
For Cc1ccc(NC2=C/C(=N/S(=O)(=O)c3cccs3)c3ccccc3C2=O)cc1 the results were SENP8 block-1 46, SENP6 block 77*, Apaf-1 inh 92*, SENP7 inh 69*, SENP8 block-2 94*, SENP1 inh 4, SENP8 conf 10, SENP6 conf 54*, SENP7 conf 12, Casp3 select 3, SENP luc ctr -5, Apaf-1 inh conf 95*, Rh110 interf inh 7 and Fluor interf inh >100.
`CCCCn1nnnc1C(c1cc2ccccc2o1)N(Cc1ccccc1)Cc1ccccc1` (stereo unspecified) gave SENP8 block-2 7 and SENP1 inh 1.
For N#Cc1c(N)n(C2OC(CO)C(O)C2O)c2ncnc(N)c12 (stereo unspecified) the results were SENP8 block-2 9 and SENP1 inh 0.
For O=C1C(=C(O)c2ccccc2)C(=O)c2ccccc21 the results were SENP8 block-1 47, SENP6 block 74*, Apaf-1 inh 41*, SENP7 inh -2, SENP8 block-2 66*, SENP1 inh 7, SENP8 conf 9, SENP6 conf 10, SENP7 conf -1, Casp3 select 0, SENP luc ctr -5, Apaf-1 inh conf 13 and Rh110 interf inh -7.
`Nc1ccc2nn(-c3ccc(F)cc3)nc2c1` gave SENP8 block-1 84*, SENP6 block 88*, Apaf-1 inh 88*, SENP7 inh 57*, SENP8 block-2 -435, SENP1 inh -25, SENP8 conf 61*, SENP6 conf 76*, SENP7 conf 94*, Casp3 select 72*, SENP luc ctr 23, Apaf-1 inh conf 24 and Rh110 interf inh -4.
`Cc1c(Cl)cccc1NC(=S)C(=C([O-])c1ccc(Cl)s1)[n+]1ccccc1` gave SENP8 block-2 13 and SENP1 inh -9.
Screening Cc1cccc2c(N=NC(=O)C(C)n3cnc4ccccc4c3=O)c(O)[nH]c12 (stereo unspecified) returned SENP8 block-1 1, SENP6 block -17, Apaf-1 inh -10, SENP7 inh 4, SENP8 block-2 18 and SENP1 inh 0.
For Nc1c(N2CCCC2)cc(Cl)c2nonc12 the results were SENP8 block-1 83*, SENP6 block 91*, Apaf-1 inh 96*, SENP7 inh 49, SENP8 block-2 13, SENP1 inh 61*, SENP8 conf 46, SENP6 conf 86*, SENP7 conf 74*, Casp3 select 11, SENP luc ctr 2, Apaf-1 inh conf 75*, Rh110 interf inh 4 and Fluor interf inh >100.
For CC1=NN(c2ccccc2)C(=O)/C1=C/c1cccc(C)c1 the results were SENP8 block-1 -1, SENP6 block 23, Apaf-1 inh 96*, SENP7 inh 52*, SENP8 block-2 70*, SENP1 inh 3, SENP8 conf 2, SENP6 conf 16, SENP7 conf -1, Casp3 select -2, SENP luc ctr -4, Apaf-1 inh conf 23 and Rh110 interf inh -1.
`COc1ccccc1N(/N=C1\Sc2ccccc2C1=O)C(C)=O` gave SENP8 block-1 79*, SENP6 block 92*, Apaf-1 inh 83*, SENP7 inh 29, SENP8 block-2 31, SENP1 inh 2, SENP8 conf 8, SENP6 conf 83*, SENP7 conf 66*, Casp3 select 23, SENP luc ctr 15, Apaf-1 inh conf 73*, Rh110 interf inh 4 and Fluor interf inh >100.
CC(=O)Nc1cccc(NC(=O)Nc2ccc(F)cc2F)c1 was read as SENP8 block-1 -16, SENP6 block -19, Apaf-1 inh 4, SENP7 inh -6, SENP8 block-2 10 and SENP1 inh 0.
Screening CCN(CC)C(=O)Cn1c(=O)n(CC(=O)N2CCCCC2)c(=O)c2sccc21 returned SENP8 block-1 3, SENP6 block 11, Apaf-1 inh -4, SENP7 inh 3, SENP8 block-2 10 and SENP1 inh 0.
